The record followed here is ChEMBL document CHEMBL1275331, “Discovery of a novel 5-HT(3) antagonist/5-HT(1A) agonist 3-amino-5,6,7,8-tetrahydro-2-{4-[4-(quinolin-2-yl)piperazin-1-yl]butyl}quinazolin-4(3H)-one (TZB-30878) as an orally bioavailable agent for irritable bowel syndrome” (J Med Chem, 2010).

In one series the test system is Rattus norvegicus. Put plainly: […] activity in rat assessed as inhibition of 5HT-induced bradycardia at 10 ug/kg, iv by von Benzold-Jarisch reflex assay. In kind it is functional.
Series [1] deals with T1, 5-hydroxytryptamine receptor 3A (Homo sapiens, UniProt P46098).
T1 sequence (P46098 whole entry): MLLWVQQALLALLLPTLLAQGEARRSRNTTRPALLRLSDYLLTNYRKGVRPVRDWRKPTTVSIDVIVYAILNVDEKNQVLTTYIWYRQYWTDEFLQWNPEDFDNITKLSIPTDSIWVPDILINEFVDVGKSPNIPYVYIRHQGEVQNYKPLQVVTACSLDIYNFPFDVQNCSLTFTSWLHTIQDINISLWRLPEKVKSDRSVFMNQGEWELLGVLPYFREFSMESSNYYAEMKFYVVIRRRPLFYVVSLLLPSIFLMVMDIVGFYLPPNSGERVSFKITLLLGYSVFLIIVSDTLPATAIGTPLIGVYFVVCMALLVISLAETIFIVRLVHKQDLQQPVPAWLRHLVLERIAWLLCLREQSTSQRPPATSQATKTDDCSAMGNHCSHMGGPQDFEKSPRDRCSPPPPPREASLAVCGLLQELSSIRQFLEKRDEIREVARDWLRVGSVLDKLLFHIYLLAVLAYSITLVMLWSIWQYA
In words: Displacement of [3H]BRL-43694 from human 5HT3 receptor expressed in HEK293 cells by liquid scintillation counting. In kind it is cell-based. The gist of the method: (§1)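 HEK-293 membranes expressing human 5-HT3 were incubated with 0.5 nmol/L [3H]BRL-43694 (final) for 60 min at 25 °C. Buffer: 50 mM Tris-HCl, 5 mM MgCl2, 1 mM EDTA, pH 7.5. Compound came from 270 μmol/L DMSO stock, diluted in buffer. Filtration was through GF/B presoaked in 0.5% polyethyleneimine, with two cold Tris washes. Run in duplicate or triplicate; percent inhibition calculated.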
In general terms: In a radioligand displacement assay an active substance lowers the binding of a labelled ligand.

Series [2] addresses Sodium-dependent noradrenaline transporter (Homo sapiens, UniProt P23975). In words: Displacement of [3H]nisoxetine from human recombinant NET.
In series [3] the target is T2, 5-hydroxytryptamine receptor 1A (Homo sapiens) (UniProt P08908).
T2 sequence (whole entry): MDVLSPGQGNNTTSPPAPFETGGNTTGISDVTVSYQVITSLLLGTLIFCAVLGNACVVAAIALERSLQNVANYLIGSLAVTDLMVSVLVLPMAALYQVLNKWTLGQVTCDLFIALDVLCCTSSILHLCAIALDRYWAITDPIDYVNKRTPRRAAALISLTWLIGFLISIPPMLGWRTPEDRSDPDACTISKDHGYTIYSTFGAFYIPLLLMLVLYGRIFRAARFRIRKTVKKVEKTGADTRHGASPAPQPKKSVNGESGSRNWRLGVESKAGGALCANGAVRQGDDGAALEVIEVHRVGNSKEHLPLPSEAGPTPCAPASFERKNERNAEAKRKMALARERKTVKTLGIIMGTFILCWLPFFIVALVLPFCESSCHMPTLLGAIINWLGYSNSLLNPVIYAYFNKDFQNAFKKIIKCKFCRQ
In words: Agonist activity at human cloned 5HT1A receptor expressed in CHO cells assessed as stimulation of [35S]GTPgammaS binding at 900 uL after 30 mins by liquid scintillation counting. The format is functional, cell-based. The gist of the method: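 Membranes from CHO cells expressing human 5-HT1A were diluted in 20 mM HEPES/3 mM MgCl2/120 mM NaCl, pH 7.4. They were preincubated with 20 μM GDP and test drug for 20 min at 30 °C, then held on ice for 15 min. [35S]GTPγS (100 pM) was added for 30 min at 30 °C. Samples were filtered, washed with cold HEPES/MgCl2 buffer, and bound radioactivity counted; EC50 and Emax reported.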
(Binding of GTPγS marks nucleotide exchange on a G protein.)

Series [4] addresses T3, Adrenergic receptor alpha-1 (Rattus norvegicus, UniProt P15823+P23944+P43140). In words: Inhibition of rat alpha1 adrenergic receptor.
The nature of series [5]: Drug level in Sprague-Dawley rat brain at 3 mg/kg, po after 4 hrs by HPLC analysis. The format is ADME, organism-based. Details: dose 3 mg/kg, route oral. The conditions noted are these: read-out: Drug uptake. An outline of the steps:
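Total compound concentration was measured in brain and blood at 2, 4 and 8 h after a single oral 3 mg/kg dose. Brain/blood ratio was also derived. Values are mean ± SD of three rats.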

Series [6] addresses T4, 5-hydroxytryptamine receptor 1A (Homo sapiens, UniProt P08908).
T4 sequence (P08908 whole entry): T2 sequence (whole entry)
Put plainly: Displacement of [3H]8-OH-DPAT from human 5HT1A receptor expressed in CHO cells by liquid scintillation counting. The format is cell-based. An outline of the steps: (§2)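 CHO-cell membranes with human 5-HT1A were incubated with 0.25 nmol/L [3H]8-OH-DPAT (final) for 60 min at 27 °C. Buffer: 50 mM Tris-HCl, 10 mM MgSO4, 0.5 mM EDTA, 0.1% ascorbic acid, pH 7.4. Compound came from 270 μmol/L DMSO stock, diluted in buffer. Filtration was through GF/C presoaked in 0.3% polyethyleneimine, with two cold Tris washes. Run in duplicate or triplicate; percent inhibition of binding calculated.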

Series [7] concerns the target T4, 5-hydroxytryptamine receptor 1A. In words: Binding affinity to human 5HT1A receptor. An outline of the steps:
as §2

Series [8] concerns the target T5, 5-hydroxytryptamine receptor 3A (Cavia porcellus) (UniProt O70212).
T5 sequence (whole entry): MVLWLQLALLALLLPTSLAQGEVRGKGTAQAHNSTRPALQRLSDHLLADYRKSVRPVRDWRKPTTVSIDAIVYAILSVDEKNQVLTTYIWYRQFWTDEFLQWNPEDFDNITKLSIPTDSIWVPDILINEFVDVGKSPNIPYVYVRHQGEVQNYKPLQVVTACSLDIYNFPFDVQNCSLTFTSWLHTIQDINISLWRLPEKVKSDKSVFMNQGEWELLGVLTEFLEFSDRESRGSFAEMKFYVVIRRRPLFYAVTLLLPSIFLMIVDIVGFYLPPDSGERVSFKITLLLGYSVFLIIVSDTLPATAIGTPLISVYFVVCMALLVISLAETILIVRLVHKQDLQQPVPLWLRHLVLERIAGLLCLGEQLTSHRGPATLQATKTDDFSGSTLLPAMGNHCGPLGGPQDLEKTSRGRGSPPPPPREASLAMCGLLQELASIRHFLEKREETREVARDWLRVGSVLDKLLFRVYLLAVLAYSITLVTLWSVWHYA
In words: Inhibition of 5HT3 receptor-mediated contraction of guinea pig ileum at 1 umol/L after 20 mins relative to control. The format is tissue-based. An outline of the steps: (§3)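 Ileum strips in Tyrode solution at 37 °C, gassed 5% CO2/95% O2, isotonic contractions under 1 g load. After at least 3 stable contractions to 10 μM 2-methyl-5-HT, tissue exposed to compound or DMSO vehicle for 20 min, then 10 μM 2-methyl-5-HT re-added; contraction expressed as % inhibition of control.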

In series [9] the target is T3, Adrenergic receptor alpha-1. Put plainly: Displacement of [3H]prazosin from rat cerebral cortex alpha1 adrenergic receptor. The format is tissue-based.
Series [10] concerns the target 5-hydroxytryptamine receptor 6 (Homo sapiens, UniProt P50406). Put plainly: Displacement of [3H]LSD from human recombinant 5HT6 receptor.
The target of series [11] is T1, 5-hydroxytryptamine receptor 3A. Put plainly: Binding affinity to human 5HT3 receptor. The gist of the method: as §1
Series [12] addresses Kappa-type opioid receptor (Cavia porcellus, UniProt P41144). Put plainly: Displacement of [3H]U69593 from guinea pig cerebellum kappa opioid receptor. In kind it is tissue-based.
Series [13] concerns the target T5, 5-hydroxytryptamine receptor 3A (Cavia porcellus). Put plainly: Inhibition of 5HT3 receptor-mediated contraction of guinea pig ileum at 0.1 umol/L after 20 mins relative to control. The format is tissue-based. The gist of the method:
as §3

Sequence of Kappa-type opioid receptor (P41144 whole entry): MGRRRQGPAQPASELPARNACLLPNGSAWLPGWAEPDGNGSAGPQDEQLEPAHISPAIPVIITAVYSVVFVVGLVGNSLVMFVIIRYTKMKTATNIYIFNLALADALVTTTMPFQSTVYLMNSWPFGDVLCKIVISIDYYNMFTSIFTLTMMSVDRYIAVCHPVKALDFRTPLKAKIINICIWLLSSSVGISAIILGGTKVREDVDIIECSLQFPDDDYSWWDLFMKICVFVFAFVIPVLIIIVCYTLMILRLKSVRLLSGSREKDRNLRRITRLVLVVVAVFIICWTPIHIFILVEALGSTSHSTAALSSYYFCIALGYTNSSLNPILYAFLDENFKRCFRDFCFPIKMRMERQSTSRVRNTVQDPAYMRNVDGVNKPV
Sequence of Sodium-dependent noradrenaline transporter (P23975 whole entry): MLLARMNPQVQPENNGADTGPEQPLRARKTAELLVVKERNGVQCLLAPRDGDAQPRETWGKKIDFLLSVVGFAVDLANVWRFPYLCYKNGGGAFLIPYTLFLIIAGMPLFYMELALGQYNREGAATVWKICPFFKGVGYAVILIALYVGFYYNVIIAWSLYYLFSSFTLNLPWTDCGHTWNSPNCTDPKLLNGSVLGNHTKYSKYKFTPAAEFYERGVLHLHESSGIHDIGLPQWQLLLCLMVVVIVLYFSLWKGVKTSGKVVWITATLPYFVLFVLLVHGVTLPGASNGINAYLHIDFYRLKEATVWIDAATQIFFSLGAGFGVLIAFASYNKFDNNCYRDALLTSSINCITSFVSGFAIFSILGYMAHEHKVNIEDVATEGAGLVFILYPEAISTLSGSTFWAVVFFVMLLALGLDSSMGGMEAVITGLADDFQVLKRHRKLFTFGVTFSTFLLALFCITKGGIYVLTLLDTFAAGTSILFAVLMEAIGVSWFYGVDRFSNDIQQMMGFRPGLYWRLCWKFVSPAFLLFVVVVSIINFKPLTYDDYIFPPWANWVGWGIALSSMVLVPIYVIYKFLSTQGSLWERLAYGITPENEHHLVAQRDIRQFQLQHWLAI
Sequence of 5-hydroxytryptamine receptor 6 (P50406 whole entry): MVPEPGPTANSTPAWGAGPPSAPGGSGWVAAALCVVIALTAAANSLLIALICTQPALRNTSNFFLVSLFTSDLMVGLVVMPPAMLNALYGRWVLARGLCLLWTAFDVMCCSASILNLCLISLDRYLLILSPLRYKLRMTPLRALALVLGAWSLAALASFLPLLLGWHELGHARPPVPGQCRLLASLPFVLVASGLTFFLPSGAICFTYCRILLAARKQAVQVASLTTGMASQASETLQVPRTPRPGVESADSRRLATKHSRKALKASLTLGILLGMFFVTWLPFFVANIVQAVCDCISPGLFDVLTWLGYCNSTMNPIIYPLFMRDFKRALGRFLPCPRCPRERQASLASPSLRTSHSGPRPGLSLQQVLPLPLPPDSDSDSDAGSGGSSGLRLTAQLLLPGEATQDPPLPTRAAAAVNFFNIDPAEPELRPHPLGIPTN

In general, inhibition in vivo refers to the relative decrease from the control value, in per cent. As usually defined, the Emax is the greatest response seen or fitted, relative to the assay's reference. The Ki is the equilibrium dissociation constant of an inhibitor or competing ligand from its target. Usually inhibition stands for the change of the read-out against control, counted positive when it falls. Higher therefore signals a response far below the control. As to `Nn1c(CCCCN2CCN(c3ccc4ccccc4n3)CC2)nc2c(c1=O)CCCC2`, in the series on Rattus norvegicus, the inhibition in vivo at 0.01 mg/kg is at most 64%. For the same compound, the IC50 in series [1] is 8.9 nM; in series [2] it was over 1000 nM; in series [4], over 100 nM; in series [6] it was 1.4 nM; in series [9] it was 1 ×10⁻⁶ mol/L; in [10], over 1000 nM. For the same compound, in [12], the IC50 is over 1000 nM. Besides, the Emax in series [3] was 99.8%. The concentration at 4 h in series [5] is 70.2 nM. For the same compound, the inhibition constant Ki in series [7] was 0.701 nM; in series [11], 4.72 nM. Further, the inhibition in series [8] worked out at 96.8%; in series [13] it was 70.4%.
